Compound activity deposited in PubChem by Sanford-Burnham Center for Chemical Genomics.
An excerpt weighted towards active compounds, which were near 1.5% of everything screened.
TRAIL sens C8 = viability loss with TRAIL in NB7+C8 cells, primary screen, TRAIL sensitizer project, cell-based, ATPlite luminescence | 360,000 tested, 1% active | AID 624354, 2012 | inhibition (viability loss, TRAIL sensitization), % at 10 µM;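 active = compounds causing at least 50% loss of cell viability in the single-dose screen, relative to plate controls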
PPC-1+TRAIL kill = compounds killing PPC-1 cancer cells with TRAIL present, primary screen, TRAIL potentiator project, ATPLite luminescence, uHTS | PPC-1 cells + TRAIL, ATPLite viability luminescence | cell killing (% activity), % at 4 µM or 5 µM | 220,000 tested, 0.41% active;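 active = cell killing above 50% in the first pass at 4 µM, then a duplicate retest at 5 µM averaging 50% or more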;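 note: plate controls were cells with TRAIL plus DMSO for no effect and medium-only wells lacking cells for full effect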
FLuc act counter = FLuc activators, initial screening, artefact control for FLuc-dependent activation tests, biochemical, ATPlite luminescence; ATPlite luciferase biochemical, 10 min; 0 = ATP-free wells, 1 = DMSO control; activation factor at 10 µM; 200,000 tested, under 10 active;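 active = luciferase activation factor, scaled between plate controls, of at least 2 with compound at 10 µM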
Target sequence (P08659 whole entry, looked up): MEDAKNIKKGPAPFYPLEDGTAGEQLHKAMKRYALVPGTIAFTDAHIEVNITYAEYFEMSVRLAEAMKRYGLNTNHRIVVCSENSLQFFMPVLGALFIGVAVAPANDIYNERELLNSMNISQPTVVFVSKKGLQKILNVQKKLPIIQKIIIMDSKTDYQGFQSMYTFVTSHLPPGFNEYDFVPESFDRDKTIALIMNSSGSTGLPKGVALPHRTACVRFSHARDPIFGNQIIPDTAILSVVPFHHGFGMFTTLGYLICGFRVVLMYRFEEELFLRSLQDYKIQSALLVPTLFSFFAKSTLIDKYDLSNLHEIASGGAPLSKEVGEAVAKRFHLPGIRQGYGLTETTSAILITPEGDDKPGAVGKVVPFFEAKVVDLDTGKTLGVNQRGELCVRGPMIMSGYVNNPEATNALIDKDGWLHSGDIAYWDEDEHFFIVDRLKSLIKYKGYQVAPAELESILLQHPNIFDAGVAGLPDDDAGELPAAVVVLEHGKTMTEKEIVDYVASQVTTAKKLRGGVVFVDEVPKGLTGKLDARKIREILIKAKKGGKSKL
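Material: Luciferase/luciferin reagent mix; Doses: test compounds dosed from 2 mM stocks in 100% DMSO; Schedule: 10 min incubation after luciferase reagent addition, room temperature; Measured by: luminescence from luciferase reaction; Read-out: luminescence gain marking luciferase activators.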
FLuc inhib CS = firefly luciferase enzyme inhibitors, primary screen, artefact control for luciferase-based inhibitor screens, biochemical, luminescence, ATPLite | Luciferin 4-monooxygenase (Photinus pyralis), P08659 | 10 min | inhibition, % at 10 µM | 200,000 tested, 1.5% active | AID 1006, 2008;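 active = inhibition above about 50% when tested at 10 µM, limit read from the data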
* hit, by the source's call; . = not tested or not shown.

SMILES | TRAIL sens C8 | PPC-1+TRAIL kill | FLuc act counter | FLuc inhib CS
NC(=O)c1c(NC(=O)c2cc3ccccc3o2)sc2c1CCC2 | 50* | 28 | 0.3 | 66*
Clc1ccc(-c2cn3c(n2)-c2ccccc2C3)cc1Cl | 44 | 18 | 0.3 | 66*
CC(C)C[C@H](NC(=O)c1nc[nH]c1C(=O)N[C@@H](CCCCNC(=O)OC(C)(C)C)C(=O)OC(C)(C)C)C(=O)OC(C)(C)C | 51* | 8 | . | .
Cc1cc(NC(=O)COC(=O)c2ccccc2Cl)no1 | -16 | . | . | .
Cn1c(=O)n(CCc2ccccc2)c(=O)c2c1nc1n2CCCN1CCc1ccccc1 | 45* | 8 | 1 | -2
COc1ccc2nc(NC(=O)Nc3ccccc3)sc2c1 | 59* | 33 | 0.3 | 70*
O=C(/C=C/c1ccc(F)cc1)NC(=S)Nc1ccccc1C(=O)NC1CCCCC1 | 59* | 18 | 1 | 0
C/C(=N\OC(=O)c1ccc(Cl)c(Cl)c1)c1sc(C)nc1C | -1 | 4 | 1 | 4
O=C1C(c2c(O)[nH]c3ccccc23)=Nc2ccccc21 | 5 | 9 | 0.8 | 22
O=c1[nH]c(N/N=C/c2ccc(O)cc2)nc2ccccc12 | 17 | 8 | 0.4 | 56*
N/C(=N\OC(=O)c1ccc(Cl)cc1)c1ccc(Cl)cc1 | 88* | -2 | 0.6 | 37
O=C(Nc1sc2c(c1C(=O)O)CCCC2)c1cccs1 | 8 | -26 | 0.6 | 38
O=c1c2c(nc3n1CCCCC3)sc1c(O)c(Br)ccc12 | 35 | 43 | 0.2 | 81*
CC(C)C(=O)Nc1nc2cc3c(cc2s1)OCCO3 | 30 | 29 | . | .
CCOc1ccc2oc(C(=O)OCC(=O)NCc3ccc(OC)cc3)c(C)c2c1 | 2 | . | . | .
COCC(=O)Nc1nnc(-c2ccc(C(C)(C)C)cc2)s1 | 39 | 44 | 0.4 | 60*
Clc1ccccc1OCc1nc(-c2ccccn2)no1 | 28 | 16 | 0.5 | 51*
Cc1cc(=O)[nH]c(SCC(=O)Nc2cc(S(=O)(=O)N3CCCC3)ccc2Cl)n1 | -1 | 16 | . | .
O=C(Nc1ccc2ccccc2c1)c1cccc(F)c1 | 16 | 10 | . | .
CN(C(=O)c1cccc(COc2ccc(Cl)cc2Cl)c1)c1ccccc1 | 11 | 10 | 1.1 | -5
Nc1cccc(O)c1 | -11 | . | . | .
COC(=O)c1ccc2nc(-c3ccc(S(C)(=O)=O)cc3)cn2c1 | 12 | 4 | 0.9 | 10
O=C(NCc1ccccc1)c1c(Cl)nc(Cl)c(Cl)c1Cl | 94* | . | . | .
c1ccc(-c2noc(-c3cccc4ccccc34)n2)nc1 | 53* | -22 | 0.2 | 77*
CCOc1cc(C(=O)OCc2ccc(OC)cc2)ccc1OCC(=O)N1CCOCC1 | -5 | . | . | .
SMILES | TRAIL sens C8 | PPC-1+TRAIL kill | FLuc act counter | FLuc inhib CS
CC(=O)n1cc(N(C(=O)CCl)c2ccccc2)c2ccccc21 | 95* | 18 | . | .
Cc1nc2cc(NS(=O)(=O)c3c(C)c(C)cc(C)c3C)ccc2s1 | 34 | -8 | 1 | -5
CC(C)c1cc(C(=O)N/N=C/c2cccnc2)cs1 | 40 | 11 | 0.4 | 64*
CCOC(=O)CSc1nc2ccccc2c(=O)n1C1CCCC1 | -7 | -1 | 1 | -4
CC1CC(C)CN(C(=O)CCc2nnc3ccc(N4CCCCC4)nn23)C1 (centres undefined) | 2 | . | . | .
CC(O)c1nc2ccccc2n1C/C=C/c1ccccc1 (centres undefined) | -18 | -7 | 1.1 | -6
COCc1cc(CN2CCCC2)c(O)c2ncccc12 | -3 | -2 | 1 | -2
S=c1[nH]nc(CN2CCCCC2)n1-c1ccc(Cl)cc1 | -12 | -1 | 1 | -1
Cc1cc(C)c(C#N)c(SCc2cn3ccccc3n2)n1 | 1 | 68* | 1 | 4
CCc1nnc(NC(=O)CSc2ccc(-c3ccc(-n4cccn4)cc3)nn2)s1 | 77* | . | . | .
O=C(Nc1nc2c(s1)CCCC2)c1ccc(Br)o1 | 57* | 36 | 0.3 | 68*
CCC(=O)N1CCN(c2ccc(NC(=O)c3ccc([N+](=O)[O-])o3)cc2Cl)CC1 | 70* | 31 | 1 | -4
Cc1ccc(/C=C/C(=O)Nc2ccncc2)o1 | 10 | 0 | 0.9 | 12
Cc1cc(C(=O)CSc2ncccn2)c(C)n1Cc1ccco1 | 11 | 17 | 0.4 | 64*
COC(=O)C1CN(C(=O)C(C)Oc2ccc(C(C)C)cc2)c2ccccc2O1 (centres undefined) | -12 | . | . | .
Cc1noc(C)c1COC(=O)c1ccc(F)c(S(=O)(=O)N2CCCCC2)c1 | 6 | -6 | 1.1 | -5
Cc1ccc(-n2[nH]c(=O)c3cccnc32)cc1 | 9 | 14 | 1 | -4
c1ccc2cc(OCc3nc4ccccc4[nH]3)ccc2c1 | 37 | 22 | 0.3 | 73*
Cc1ccc(/C(N)=N/OC(=O)c2ccc(F)cc2)cc1 | 74* | 9 | 0.3 | 68*
Cc1ccc(C(=O)CSc2nnnn2C(C)C)c(C)c1 | 21 | 19 | 0.5 | 54*
CCC(C)NS(=O)(=O)c1ccc(OCC(=O)Nc2ccc(F)cc2F)cc1 (centres undefined) | -13 | 17 | 1.1 | -6
O=C(Nc1ccc2c(c1)OCO2)c1ccc2c(c1)OCO2 | 71* | 48 | 0.2 | 83*
N#C/C(=C\c1cc(Cl)ccc1O)C(=O)NC1CCCCC1 | -10 | 10 | 1 | -4
Cc1cccc(Nc2nnc(SCC(=O)Nc3ccc(C(=O)O)cc3)s2)c1 | 40 | 23 | 0.3 | 68*
COc1ccc(-c2cc(C(=O)O)nc3ccc4ccccc4c23)cc1OC | 34 | 42 | 0.3 | 65*
SMILES | TRAIL sens C8 | PPC-1+TRAIL kill | FLuc act counter | FLuc inhib CS
CS(=O)(=O)c1ccc(C(=O)OCC(=O)N2CCOCC2)cc1[N+](=O)[O-] | -5 | . | . | .
CC(C)c1ccc(NC(=O)Nc2nc(C(N)C3CCCCC3)cs2)cc1 (centres undefined) | 88* | . | . | .
COc1ccc(C(=O)Nc2nnc(-c3ccco3)s2)cc1 | 59* | 46 | 0.4 | 62*
N#Cc1cc(N2CCCCC2)c([N+](=O)[O-])cc1C#N | 7 | 13 | 1 | -4
Clc1c(-c2ccccc2)nnn1-c1ccccc1 | 21 | 9 | 0.3 | 69*
Cn1nc(C(F)(F)F)c(C(=O)Nc2ccc(F)cc2F)c1Sc1cccc(Cl)c1 | 2 | 6 | 1 | -4
CCN1/C(=C/C=C/c2oc3ccc(-c4ccccc4)cc3[n+]2CC)Oc2ccc(-c3ccccc3)cc21 | 79* | 57* | 1 | -2
CCOc1ccc(C(=O)CCC(=O)NC(CC(C)C)C(=O)OC)cc1 (centres undefined) | 2 | 24 | 1.1 | -7
Cc1cccc(C(=O)Nc2ccc(NC(=O)c3cccc(C)c3)cc2)c1 | 25 | . | . | .
O=S(=O)(NCc1ccc2c(c1)OCO2)c1ccc(Cl)s1 | 5 | . | . | .
